Converted amounts (≈) assume the structure as drawn.
Key:
Format in all cases: functional
Prevotella intermedia = experiment: Antimicrobial activity against Prevotella intermedia after 48 hrs by agar dilution method
Summary of the method: (§1)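 CLSI agar dilution (M11-A7); inoculum 10^5 CFU applied by replicator; plates incubated anaerobically 48 h at 37°C. For piperacillin-tazobactam, tazobactam held constant at 4 μg/ml.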

Schaalia meyeri = experiment: Antimicrobial activity against Actinomyces meyeri assessed as percent susceptible isolates after 48 hrs by agar dilution method
Anaerococcus prevotii [1] = experiment: Antimicrobial activity against Anaerococcus prevotii after 48 hrs by agar dilution method
Summary of the method: (§2)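 MICs on clinical anaerobe isolates by the CLSI agar dilution method. Inoculum of 10^5 CFU applied with a Steers replicator. Plates incubated 48 h at 37°C in an anaerobic chamber.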

[2] = system: Peptoniphilus asaccharolyticus; experiment: Antimicrobial activity against Peptoniphilus asaccharolyticus assessed as percent resistant isolates after 48 hrs by agar dilution method
Summary of the method: (§3)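 CLSI agar dilution on recent Korean clinical anaerobe isolates. Inoculum 10^5 CFU per spot by replicator. Plates incubated in an anaerobic chamber at 37°C for 48 h. For piperacillin plus tazobactam, tazobactam was held constant at 4 μg/ml. Resistance and susceptibility rates derived from MICs.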

Bacteroides caccae [3] = experiment: Antimicrobial activity against Bacteroides caccae after 48 hrs by agar dilution method; summary of the method: as §2
Phocaeicola vulgatus = experiment: Antimicrobial activity against Bacteroides vulgatus after 48 hrs by agar dilution method; summary of the method: as §2
Fusobacterium necrogenes = experiment: Antimicrobial activity against Fusobacterium necrogenes after 48 hrs by agar dilution method; summary of the method: as §1
Bacteroides ovatus = experiment: Antimicrobial activity against Bacteroides ovatus assessed as percent susceptible isolates after 48 hrs by agar dilution method
Eggerthella lenta [4] = experiment: Antimicrobial activity against Eubacterium lentum after 48 hrs by agar dilution method; summary of the method: as §1
Bacteroides caccae [5] = experiment: Antimicrobial activity against Bacteroides caccae assessed as percent susceptible isolates after 48 hrs by agar dilution method
Schaalia odontolytica [6] = experiment: Antimicrobial activity against Actinomyces odontolyticus assessed as percent susceptible isolates after 48 hrs by agar dilution method
[7] = system: Porphyromonas asaccharolytica; experiment: Antimicrobial activity against Porphyromonas asaccharolytica after 48 hrs by agar dilution method; summary of the method: as §1
Bifidobacterium sp. [8] = experiment: Antimicrobial activity against Bifidobacterium sp. assessed as percent susceptible isolates after 48 hrs by agar dilution method; summary of the method: as §1
Hoylesella oralis = experiment: Antimicrobial activity against Prevotella oralis assessed as percent resistant isolates after 48 hrs by agar dilution method; summary of the method: as §3
[9] = system: Peptoniphilus asaccharolyticus; experiment: Antimicrobial activity against Peptoniphilus asaccharolyticus assessed as percent susceptible isolates after 48 hrs by agar dilution method; summary of the method: as §1
Parvimonas micra = experiment: Antimicrobial activity against Peptostreptococcus micros after 48 hrs by agar dilution method; summary of the method: as §1
Bifidobacterium sp. [10] = experiment: Antimicrobial activity against Bifidobacterium sp. after 48 hrs by agar dilution method; summary of the method: as §2
Actinomyces naeslundii = experiment: Antimicrobial activity against Actinomyces naeslundii assessed as percent susceptible isolates after 48 hrs by agar dilution method
Eggerthella lenta [11] = experiment: Antimicrobial activity against Eubacterium lentum assessed as percent susceptible isolates after 48 hrs by agar dilution method; summary of the method: as §1
Anaerococcus prevotii [12] = experiment: Antimicrobial activity against Anaerococcus prevotii assessed as percent susceptible isolates after 48 hrs by agar dilution method
Fusobacterium mortiferum = experiment: Antimicrobial activity against Fusobacterium mortiferum after 48 hrs by agar dilution method; summary of the method: as §1
[13] = system: Peptoniphilus asaccharolyticus; experiment: Antimicrobial activity against Peptoniphilus asaccharolyticus after 48 hrs by agar dilution method; summary of the method: as §1
Prevotella bivia = experiment: Antimicrobial activity against Prevotella bivia assessed as percent susceptible isolates after 48 hrs by agar dilution method; summary of the method: as §1
Prevotella buccae = experiment: Antimicrobial activity against Prevotella buccae after 48 hrs by agar dilution method; conditions: Segatella buccae; summary of the method: as §1
Bifidobacterium sp. [14] = experiment: Antimicrobial activity against Bifidobacterium sp. assessed as percent resistant isolates after 48 hrs by agar dilution method; summary of the method: as §3
[15] = system: Bifidobacterium adolescentis; experiment: Antimicrobial activity against Bifidobacterium adolescentis assessed as percent susceptible isolates after 48 hrs by agar dilution method
Bacteroides fragilis = experiment: Antimicrobial activity against Bacteroides fragilis assessed as percent susceptible isolates after 48 hrs by agar dilution method
[16] = system: Parabacteroides distasonis; experiment: Antimicrobial activity against Bacteroides distasonis assessed as percent resistant isolates after 48 hrs by agar dilution method; summary of the method: as §3
Schaalia odontolytica [17] = experiment: Antimicrobial activity against Actinomyces odontolyticus assessed as percent resistant isolates after 48 hrs by agar dilution method; summary of the method: as §3

Structure (SMILES)	MIC50 (Prevotella intermedia)	MIC90 (Prevotella intermedia)	Activity (Schaalia meyeri)	MIC50 (Anaerococcus prevotii [1])	MIC90 (Anaerococcus prevotii [1])	Activity [2]	MIC50 (Bacteroides caccae [3])	MIC90 (Bacteroides caccae [3])	MIC50 (Phocaeicola vulgatus)	MIC90 (Phocaeicola vulgatus)	Activity (Bacteroides ovatus)	MIC50 (Eggerthella lenta [4])	MIC90 (Eggerthella lenta [4])	Activity (Bacteroides caccae [5])	Activity (Schaalia odontolytica [6])	Activity (Bifidobacterium sp. [8])	Activity [9]	MIC50 (Parvimonas micra)	MIC90 (Parvimonas micra)	MIC50 (Bifidobacterium sp. [10])	other results
CO[C@@]1(NC(=O)C2SC(=C(C(N)=O)C(=O)O)S2)C(=O)N2C(C(=O)O)=C(CSc3nnnn3C)CS[C@@H]21 (stereo partly specified) [CEFOTETAN]	2 µg/mL (≈ 3.47 µM)	16 µg/mL (≈ 27.8 µM)	85%	1 µg/mL (≈ 1.74 µM)	2 µg/mL (≈ 3.47 µM)	0%	> 128 µg/mL	> 128 µg/mL	> 128 µg/mL	> 128 µg/mL	89%	4 µg/mL (≈ 6.95 µM)	64 µg/mL (≈ 111 µM)	89%	85%	85%	100%	4 µg/mL (≈ 6.95 µM)	64 µg/mL (≈ 111 µM)	4 µg/mL (≈ 6.95 µM)	MIC (Fusobacterium necrogenes): 0.06 µg/mL (≈ 0.104 µM); MIC [7]: 0.06 µg/mL (≈ 0.104 µM); Activity (Hoylesella oralis): 17%; MIC90 (Bifidobacterium sp. [10]): 64 µg/mL (≈ 111 µM); Activity (Actinomyces naeslundii): 85%; Activity (Eggerthella lenta [11]): 85%; Activity (Anaerococcus prevotii [12]): 100%; MIC (Fusobacterium mortiferum): 0.06 µg/mL (≈ 0.104 µM); MIC50 [13]: 0.25 µg/mL (≈ 0.434 µM); MIC90 [13]: 1 µg/mL (≈ 1.74 µM); Activity (Prevotella bivia): 72%; MIC50 (Prevotella buccae): 4 µg/mL (≈ 6.95 µM); MIC90 (Prevotella buccae): 64 µg/mL (≈ 111 µM); Activity (Bifidobacterium sp. [14]): 15%; Activity [15]: 85%; Activity (Bacteroides fragilis): 71%; Activity [16]: 86%; Activity (Schaalia odontolytica [17]): 15%
CO[C@@]1(NC(=O)Cc2cccs2)C(=O)N2C(C(=O)O)=C(COC(N)=O)CS[C@@H]21 [CEFOXITIN]	2 µg/mL (≈ 4.68 µM)	4 µg/mL (≈ 9.36 µM)	92%	0.5 µg/mL (≈ 1.17 µM)	1 µg/mL (≈ 2.34 µM)	0%	32 µg/mL (≈ 74.9 µM)	32 µg/mL (≈ 74.9 µM)	32 µg/mL (≈ 74.9 µM)	32 µg/mL (≈ 74.9 µM)	25%	2 µg/mL (≈ 4.68 µM)	16 µg/mL (≈ 37.4 µM)	25%	92%	92%	100%	1 µg/mL (≈ 2.34 µM)	16 µg/mL (≈ 37.4 µM)	2 µg/mL (≈ 4.68 µM)	MIC (Fusobacterium necrogenes): 0.06 µg/mL (≈ 0.14 µM); MIC [7]: 0.06 µg/mL (≈ 0.14 µM); Activity (Hoylesella oralis): 0%; MIC90 (Bifidobacterium sp. [10]): 16 µg/mL (≈ 37.4 µM); Activity (Actinomyces naeslundii): 92%; Activity (Eggerthella lenta [11]): 92%; Activity (Anaerococcus prevotii [12]): 100%; MIC (Fusobacterium mortiferum): 0.06 µg/mL (≈ 0.14 µM); MIC50 [13]: ≤ 0.06 µg/mL; MIC90 [13]: 0.5 µg/mL (≈ 1.17 µM); Activity (Prevotella bivia): 89%; MIC50 (Prevotella buccae): 1 µg/mL (≈ 2.34 µM); MIC90 (Prevotella buccae): 32 µg/mL (≈ 74.9 µM); Activity (Bifidobacterium sp. [14]): 0%; Activity [15]: 92%; Activity (Bacteroides fragilis): 79%; Activity [16]: 7%; Activity (Schaalia odontolytica [17]): 0%
CCC[C@@H]1C[C@@H](C(=O)N[C@@H]([C@H]2O[C@H](SC)[C@H](O)[C@@H](O)[C@H]2O)[C@H](C)Cl)N(C)C1 [CLINDAMYCIN]	≤ 0.06 µg/mL	≤ 0.06 µg/mL	85%	2 µg/mL (≈ 4.71 µM)	128 µg/mL (≈ 301 µM)	33%	> 128 µg/mL	> 128 µg/mL	> 128 µg/mL	> 128 µg/mL	16%	0.06 µg/mL (≈ 0.141 µM)	> 128 µg/mL	16%	85%	85%	67%	0.125 µg/mL (≈ 0.294 µM)	64 µg/mL (≈ 151 µM)	0.06 µg/mL (≈ 0.141 µM)	MIC (Fusobacterium necrogenes): 0.06 µg/mL (≈ 0.141 µM); MIC (Eggerthella lenta [4]): 0.06 µg/mL (≈ 0.141 µM); MIC [7]: 0.06 µg/mL (≈ 0.141 µM); MIC (Bifidobacterium sp. [10]): 0.06 µg/mL (≈ 0.141 µM); MIC90 (Bifidobacterium sp. [10]): > 128 µg/mL; Activity (Actinomyces naeslundii): 85%; Activity (Eggerthella lenta [11]): 85%; Activity (Anaerococcus prevotii [12]): 60%; MIC (Fusobacterium mortiferum): 0.06 µg/mL (≈ 0.141 µM); MIC50 [13]: 0.125 µg/mL (≈ 0.294 µM); MIC90 [13]: 32 µg/mL (≈ 75.3 µM); Activity (Prevotella bivia): 50%; MIC50 (Prevotella buccae): ≤ 0.06 µg/mL; MIC90 (Prevotella buccae): 128 µg/mL (≈ 301 µM); Activity (Bifidobacterium sp. [14]): 15%; Activity [15]: 85%; Activity (Bacteroides fragilis): 67%; Activity [16]: 68%; Activity (Schaalia odontolytica [17]): 15%
Cc1ncc([N+](=O)[O-])n1CCO [METRONIDAZOLE]	0.5 µg/mL (≈ 2.92 µM)	2 µg/mL (≈ 11.7 µM)	46%	1 µg/mL (≈ 5.84 µM)	1 µg/mL (≈ 5.84 µM)	0%	2 µg/mL (≈ 11.7 µM)	2 µg/mL (≈ 11.7 µM)	2 µg/mL (≈ 11.7 µM)	2 µg/mL (≈ 11.7 µM)	100%	16 µg/mL (≈ 93.5 µM)	> 128 µg/mL	100%	46%	46%	100%	0.5 µg/mL (≈ 2.92 µM)	1 µg/mL (≈ 5.84 µM)	16 µg/mL (≈ 93.5 µM)	MIC (Prevotella intermedia): 0.5 µg/mL (≈ 2.92 µM); MIC (Fusobacterium necrogenes): 0.13 µg/mL (≈ 0.76 µM); MIC [7]: 0.13 µg/mL (≈ 0.76 µM); Activity (Hoylesella oralis): 0%; MIC90 (Bifidobacterium sp. [10]): > 128 µg/mL; Activity (Actinomyces naeslundii): 46%; Activity (Eggerthella lenta [11]): 46%; Activity (Anaerococcus prevotii [12]): 100%; MIC (Fusobacterium mortiferum): 0.13 µg/mL (≈ 0.76 µM); MIC50 [13]: 1 µg/mL (≈ 5.84 µM); MIC90 [13]: 1 µg/mL (≈ 5.84 µM); Activity (Prevotella bivia): 100%; MIC50 (Prevotella buccae): 4 µg/mL (≈ 23.4 µM); MIC90 (Prevotella buccae): 8 µg/mL (≈ 46.7 µM); Activity [15]: 46%; Activity (Bacteroides fragilis): 100%; Activity [16]: 0%
COc1c(N2C[C@@H]3CCCN[C@@H]3C2)c(F)cc2c(=O)c(C(=O)O)cn(C3CC3)c12 [MOXIFLOXACIN]	0.5 µg/mL (≈ 1.25 µM)	0.5 µg/mL (≈ 1.25 µM)	92%	0.25 µg/mL (≈ 0.623 µM)	8 µg/mL (≈ 19.9 µM)	0%	2 µg/mL (≈ 4.98 µM)	16 µg/mL (≈ 39.9 µM)	2 µg/mL (≈ 4.98 µM)	16 µg/mL (≈ 39.9 µM)	72%	1 µg/mL (≈ 2.49 µM)	2 µg/mL (≈ 4.98 µM)	72%	92%	92%	100%	0.125 µg/mL (≈ 0.311 µM)	0.25 µg/mL (≈ 0.623 µM)	1 µg/mL (≈ 2.49 µM)	MIC (Prevotella intermedia): 0.5 µg/mL (≈ 1.25 µM); Activity (Hoylesella oralis): 11%; MIC90 (Bifidobacterium sp. [10]): 2 µg/mL (≈ 4.98 µM); Activity (Actinomyces naeslundii): 92%; Activity (Eggerthella lenta [11]): 92%; Activity (Anaerococcus prevotii [12]): 87%; MIC50 [13]: 0.25 µg/mL (≈ 0.623 µM); MIC90 [13]: 2 µg/mL (≈ 4.98 µM); Activity (Prevotella bivia): 56%; Activity (Bifidobacterium sp. [14]): 0%; Activity [15]: 92%; Activity (Bacteroides fragilis): 84%; Activity [16]: 18%; Activity (Schaalia odontolytica [17]): 0%

— ChEMBL document CHEMBL1671716, “Antimicrobial susceptibility patterns for recent clinical isolates of anaerobic bacteria in South Korea” (2010)
